The values that follow come from PMC11539713 (Malaria Journal, 2024).

The term Km denotes the concentration of substrate that gives half-maximal velocity. A word on the MIC50: it is the lowest concentration that inhibits either 50% of growth or 50% of the strains tested, depending on the study. Broadly, the MIC90 is the lowest concentration that inhibits either 90% of growth or 90% of the strains tested, depending on the study. The CL/F is clearance divided by bioavailability, as obtained after extravascular dosing. By Tmax is commonly meant the time from dosing to the highest level. A word on the half-life: it is the time needed for the level to fall by half in the phase considered. A lower half-life goes with fast loss. The Cmax is the peak of the concentration-time curve. The fraction unbound is the share of the substance not bound to proteins or other matrix. Low readings indicate extensive binding, high ones weak binding. By Ki is commonly meant the equilibrium dissociation constant of an inhibitor or competing ligand from its target.

Molecules are shown by their SMILES. In brackets after ≈: the same amount, converted by molar mass. Several values for one entry are separate records, joined by “and”; a condition that tells them apart may be missing. Equal values may be shown once. Read-outs that look alike come from different tables or passages of the source.

The test system of one series is CYP enzymes. The series is described as follows: Enzyme phenotyping with. Type of series: in vitro ADME, human. The following applies: for Effect of inhibitor on formation of ART-M in HLMs: ART 1 μM, HLMs 1 mg/mL, 1 mM 1-ABT, 1 μM ketoconazole.
Series [1] can be described thus: Enzyme kinetics of ART metabolism in human liver microsomes. Type of series: in vitro ADME. The following applies: HLMs 0.5 mg/mL; for microsomal CLint: CLint,H, Vmax/Km, 15 min.
Series [2] deals with Pf3D7. The following applies: cited from earlier work.
Series [3] deals with Pf3D7. Nature of the series: In vitro drug susceptibility, SYBR Green I fluorometric method, Pf3D7. The following applies: Plasmodium falciparum. Format: cell-based. The essentials: (§1)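 Synchronous ring-stage P. falciparum culture at final 0.5% parasitaemia and 2% haematocrit, exposed to test compound. Chloroquine served as positive control and 0.1% DMSO as negative control. Growth was read by SYBR Green I fluorescence. MIC50/MIC90 came from nonlinear regression of log-transformed concentrations, averaged over two independent experiments each run in duplicate.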

The subject of series [4] is PfDd2. The series is described as follows: In vitro drug susceptibility, SYBR Green I fluorometric method, PfDd2. Type of series: cell-based. The following applies: Plasmodium falciparum. The procedure, abridged:
as §1

The conditions of series [5]: cited from earlier work.
The format of series [6] is in vivo, human. The following applies: for fAUC0-t: area under the free plasma concentration–time curve; for fCmax: maximum free plasma concentration. The procedure, abridged:
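Subjects were six healthy non-smoking men, 20–26 y, BMI 20–25 kg/m2. Each received oral test compound 125 mg plus piperaquine 750 mg per dose over two days. Venous blood was drawn 0–48 h, and plasma was stored at −80 °C. Samples were prepared by acetonitrile precipitation with deuterated internal standard and analysed by LC-HRMS. Non-compartmental analysis used observed Cmax/Tmax, AUC0-t by linear trapezoidal rule, and CL/F = dose/AUC0-t.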

Series [7] has as its system PfDd2. The following applies: cited from earlier work.
Series [8] is described as follows: Plasma protein binding by ultrafiltration. Format: in vitro ADME. The following applies: human, pooled human plasma.
Another series concerns CYP3A. The following applies: read-out: Inhibition constant Ki of CYP3A; cited from earlier work.
For series [9] the following is noted: cited from earlier work. The source holds these as a separate data set.
Where [10] appears, read: read-out: Antiplasmodial activity (literature data).

In the case of `Nn1nnc2ccccc21` [1-ABT], in the series on CYP enzymes, the “Effect of inhibitor on formation of ART-M in HLMs” value is on record as “completely inhibited”. Moreover, the “Effect of inhibitor on formation of trace metabolite isomer M1” value in the series on CYP enzymes (ART in HLMs) was “inhibited completely”.
As to `C[C@@H]1CC[C@H]2[C@@H](C)C(=O)O[C@@H]3O[C@@]4(C)CC[C@@H]1[C@]32OO4` [ART, Artemisinin], the microsomal CLint is 27.6 µL/min/mg in series [1] (formation of ART-M) and 30.3 µL/min/mg in series [1] (substrate depletion). Further, the Michaelis-Menten constant (Km) at 15 min in series [1] (Km, substrate depletion) came to 23.8 µM. The IC50 with Pf3D7 [2] (setting [10]) and with PfDd2 [7] (setting [10]) was 10 to 30 nM throughout. For the same compound, the results for the MIC50 against Pf3D7 [3] and in the series on PfDd2 [4] were 0.0101 µM (≈ 2.85 ng/mL) and 0.0204 µM (≈ 5.76 ng/mL), respectively. In addition, the figures for the MIC90 in the series on Pf3D7 [3] and in the series on PfDd2 [4] were 0.0139 ± 0.0005 µM (≈ 3.92 ng/mL) and 0.0384 ± 0.0009 µM (≈ 10.8 ng/mL), respectively. The Bioavailability in series [5] is ~ 30%. Further, the “Elimination half-life t1/2” value in [5] was ~ 2 h. Further, the fAUC0-t was determined as 155.6 ± 27.6 nmol/L⋅h in series [6] (Day-1) and 113.0 ± 20.1 nmol/L⋅h in [6] (Day-2). The fCmax was 51.8 nM and 51.8 ± 18.0 nM in series [6] (Day-1); 43.1 ± 10.5 nM in [6] (Day-2). The compound also had a CL/F in series [6] (male, human, plasma, oral, CL/F, Day-1, dose/AUC0-t) of 183 mL/min/kg. For the same compound, the Tmax in [6] (male, human, plasma, oral, Tmax, Day-1) was 1 h. The half-life in series [6] (male, human, plasma, oral, t1/2, Day-1) is 1.7 h. Besides, the highest level in series [6] (male, human, plasma, po, Cmax, after the first oral dose, plasma) (Cmax) was 207 nM. Moreover, in series [8], the free fraction (fraction unbound) at 0.6 μM was 0.251.
`CCN(CC)CCCC(C)Nc1ccnc2cc(Cl)ccc12` (stereo not shown) [CQ, Chloroquine diphosphate]: the “MIC50 (reported data)” value with Pf3D7 [2] was 0.005 to 0.04 µM; in the series with PfDd2 [7], 0.062 to 0.1354 µM. For the same compound, the MIC50 against Pf3D7 [3] worked out at 0.0106 µM; against PfDd2 [4], 0.0938 µM. Moreover, the MIC90 with Pf3D7 [3] is 0.0163 ± 0.0031 µM.
Consider `C[C@H]1[C@@H](O)O[C@@H]2O[C@@]3(C)CC[C@H]4[C@H](C)CC[C@@H]1[C@@]24OO3` [dihydroartemisinin], for which the MIC50 in the series on PfDd2 [7] was ~ 1.0 nM.
Consider `CC(=O)N1CCN(c2ccc(OCC3COC(Cn4ccnc4)(c4ccc(Cl)cc4Cl)O3)cc2)CC1` (stereo not shown) [ketoconazole], for which, in the series on CYP enzymes, the “Effect of inhibitor on formation of ART-M in HLMs” value was “completely inhibited”.
Regarding `Clc1ccc2c(N3CCN(CCCN4CCN(c5ccnc6cc(Cl)ccc56)CC4)CC3)ccnc2c1` [piperaquine], the Ki in the series on CYP3A is 680 nM. In [9], the Plasma protein binding is recorded as 97.4%.
